Reference: ChEMBL document CHEMBL1138321, “Asymmetric synthesis of conformationally constrained fingolimod analogues--discovery of an orally active sphingosine 1-phosphate receptor type-1 agonist and receptor type-3 antagonist” (J Med Chem, 2007)
Activity calls are given as the source filed them. The rule behind the calls is not given here.

Tests used:
[1] = target: Sphingosine 1-phosphate receptor 3 (Homo sapiens) (UniProt Q99500); assay: Agonist activity at human S1P3 receptor expressed in CHOK1 cells; type: functional, cell-based; conditions: CHO-K1
How it was run: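 Human S1P3 with N-terminal HA tag, stably expressed in a FACS-isolated clonal CHO K1 line. Confluent monolayers were washed and loaded with a calcium-sensitive fluorescent dye, and calcium transients were monitored on compound addition. Eight-point concentration-effect curves were run in triplicate and presented as SEM.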

[2] = target: Sphingosine 1-phosphate receptor 3 (Homo sapiens) (UniProt Q99500); assay: Antagonist activity at human S1P3 receptor expressed in CHOK1 cells assessed as effect on calcium mobilization; type: functional, cell-based; conditions: CHO-K1
How it was run: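 Calcium mobilization in a FACS-isolated clonal CHO K1 line stably expressing HA-tagged human S1P3, loaded with a calcium-sensitive dye. Concentration-effect curves for the agonist were run with and without 1 μM test phosphate. There were eight points in triplicate (SEM), and three independent experiments.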

[3] = target: T1, Sphingosine kinase 2 (Mus musculus) (UniProt Q9JIA7); assay: Substrate activity at mouse Sphk2 expressed in HEK293T cells; conditions: HEK-293T
T1 sequence (whole entry): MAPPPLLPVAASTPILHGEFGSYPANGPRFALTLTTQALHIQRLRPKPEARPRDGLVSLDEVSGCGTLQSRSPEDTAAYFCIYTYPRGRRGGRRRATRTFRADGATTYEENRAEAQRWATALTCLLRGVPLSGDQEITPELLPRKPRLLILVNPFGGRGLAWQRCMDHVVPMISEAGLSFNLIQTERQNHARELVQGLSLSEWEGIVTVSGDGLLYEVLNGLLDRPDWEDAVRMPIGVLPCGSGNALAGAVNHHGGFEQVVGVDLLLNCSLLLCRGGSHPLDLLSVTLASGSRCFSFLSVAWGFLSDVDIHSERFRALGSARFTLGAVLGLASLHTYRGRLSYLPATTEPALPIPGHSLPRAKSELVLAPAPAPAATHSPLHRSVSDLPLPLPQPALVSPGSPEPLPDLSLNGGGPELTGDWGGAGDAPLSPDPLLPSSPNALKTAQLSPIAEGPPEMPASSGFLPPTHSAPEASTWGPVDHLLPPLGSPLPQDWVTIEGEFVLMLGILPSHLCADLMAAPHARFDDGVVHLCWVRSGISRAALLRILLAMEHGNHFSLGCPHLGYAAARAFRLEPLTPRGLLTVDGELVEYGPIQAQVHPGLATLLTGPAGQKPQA

Mus musculus [4] = assay: Induction of lymphopenia in C57B1/6J mouse at 1 mg/kg, po after 48 hrs; type: functional, organism-based; design: dose 1 mg/kg
How it was run: (§1)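 Female C57Bl/6j mice (n=3 per group) received a single oral gavage of 1 mg/kg in 2% hydroxypropyl β-cyclodextrin on day 0. Blood was drawn from the orbital sinus under light anesthesia on the indicated days. Total lymphocytes were counted on a Hemavet 950 blood analyzer.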

Mus musculus [5] = assay: Induction of lymphopenia in C57B1/6J mouse at 1 mg/kg, po after 8 days; type: functional, organism-based; design: dose 1 mg/kg; how it was run: as §1
[6] = target: Sphingosine 1-phosphate receptor 2 (Homo sapiens) (UniProt O95136); assay: Activity at S1P2 receptor
[7] = target: T2, Sphingosine 1-phosphate receptor 4 (Homo sapiens) (UniProt O95977); assay: Activity at S1P4 receptor
T2 sequence (whole entry): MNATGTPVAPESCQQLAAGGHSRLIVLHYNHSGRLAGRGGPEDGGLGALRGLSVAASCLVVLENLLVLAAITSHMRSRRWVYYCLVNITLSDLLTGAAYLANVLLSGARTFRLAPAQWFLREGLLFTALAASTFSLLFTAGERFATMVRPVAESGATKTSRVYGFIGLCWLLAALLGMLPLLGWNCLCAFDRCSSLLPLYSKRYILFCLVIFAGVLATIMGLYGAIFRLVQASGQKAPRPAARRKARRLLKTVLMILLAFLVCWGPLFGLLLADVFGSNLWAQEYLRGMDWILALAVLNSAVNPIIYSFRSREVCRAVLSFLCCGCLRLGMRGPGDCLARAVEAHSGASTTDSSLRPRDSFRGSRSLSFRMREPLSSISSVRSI

Chain of Sphingosine 1-phosphate receptor 3 (Homo sapiens) (Q99500 whole entry): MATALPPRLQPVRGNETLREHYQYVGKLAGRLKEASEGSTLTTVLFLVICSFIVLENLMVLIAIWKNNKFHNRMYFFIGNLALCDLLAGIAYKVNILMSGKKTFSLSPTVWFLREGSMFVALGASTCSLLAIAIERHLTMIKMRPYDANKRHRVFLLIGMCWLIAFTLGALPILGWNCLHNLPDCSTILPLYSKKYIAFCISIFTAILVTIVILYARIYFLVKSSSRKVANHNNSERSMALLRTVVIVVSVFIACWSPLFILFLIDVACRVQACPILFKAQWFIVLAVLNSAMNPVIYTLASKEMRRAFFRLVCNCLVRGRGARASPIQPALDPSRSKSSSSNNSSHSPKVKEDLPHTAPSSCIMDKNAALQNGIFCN
Chain of Sphingosine 1-phosphate receptor 2 (Homo sapiens) (O95136 whole entry): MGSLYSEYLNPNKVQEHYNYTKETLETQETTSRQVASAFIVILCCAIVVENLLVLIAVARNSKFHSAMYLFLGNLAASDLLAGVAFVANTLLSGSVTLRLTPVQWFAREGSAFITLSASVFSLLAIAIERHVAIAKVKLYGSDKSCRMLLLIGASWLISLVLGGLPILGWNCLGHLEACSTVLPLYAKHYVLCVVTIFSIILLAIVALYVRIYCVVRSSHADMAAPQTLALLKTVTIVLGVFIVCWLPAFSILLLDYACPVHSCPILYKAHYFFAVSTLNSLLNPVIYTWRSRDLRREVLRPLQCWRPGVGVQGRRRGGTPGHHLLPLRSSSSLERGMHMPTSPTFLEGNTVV

SMILES	Activity [1]	Activity [2]	Activity [3]	also measured
CCCCCCCCc1ccc([C@@H]2CC[C@@](N)(COP(=O)(O)O)C2)cc1	inactive	Active		
CCCCCCCCc1ccc([C@@H]2CC[C@](N)(COP(=O)(O)O)C2)cc1	inactive	inactive		
CCCCCCCCc1ccc([C@H]2CC[C@@](N)(CO)C2)cc1			inactive	
CCCCCCCCc1ccc([C@H]2CC[C@@](N)(COP(=O)(O)O)C2)cc1	inactive	Active		
CCCCCCCCc1ccc([C@H]2CC[C@](N)(COP(=O)(O)O)C2)cc1	inactive	Active		
CCCCCCCCc1ccc([C@@H]2CC[C@](N)(CO)C2)cc1			Active	Activity (Mus musculus [4]): Active; Activity (Mus musculus [5]): Active
CCCCCCCCc1ccc([C@@H]2CC[C@@](N)(CO)C2)cc1			inactive	
CCCCCCCCc1ccc([C@H]2CC[C@](N)(CO)C2)cc1			Active	Activity (Mus musculus [4]): Active
CCCCCCCCc1ccc(C2CCC(N)(COP(=O)(O)O)C2)cc1 (configuration not stated)				Activity [6]: inactive; Activity [7]: Active
